{"data": "Results from different studies", "target": "Alpha-1D adrenergic receptor (ADRA1D, Homo sapiens, UniProt P25100)", "tested at": "10 µM", "Sequence (P25100 1-572, as in one of the studies)": "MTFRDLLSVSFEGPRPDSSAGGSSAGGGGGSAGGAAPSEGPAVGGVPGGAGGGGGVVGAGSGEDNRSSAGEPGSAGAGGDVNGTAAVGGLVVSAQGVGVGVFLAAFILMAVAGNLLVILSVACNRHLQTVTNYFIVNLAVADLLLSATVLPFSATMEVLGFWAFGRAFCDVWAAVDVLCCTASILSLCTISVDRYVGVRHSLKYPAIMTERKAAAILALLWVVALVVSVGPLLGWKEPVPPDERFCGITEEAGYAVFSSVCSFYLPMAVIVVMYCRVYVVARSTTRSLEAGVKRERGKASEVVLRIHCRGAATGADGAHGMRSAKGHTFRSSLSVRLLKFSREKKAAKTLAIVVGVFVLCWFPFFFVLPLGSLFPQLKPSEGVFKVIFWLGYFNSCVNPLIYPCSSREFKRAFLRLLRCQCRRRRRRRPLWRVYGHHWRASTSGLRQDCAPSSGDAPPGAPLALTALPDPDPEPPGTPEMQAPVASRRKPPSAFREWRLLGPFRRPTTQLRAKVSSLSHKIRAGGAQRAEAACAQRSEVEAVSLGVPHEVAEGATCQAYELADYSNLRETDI", "note": "Each line is one published result; the experiments were not run side by side."}
{"Structure (SMILES)": "N#Cc1cc(Cn2c(N3CCCC3)nc3ccccc32)ccc1F", "test": "ligand displacement", "inhibition [%]": -11.1}
{"Structure (SMILES)": "O=C(c1ccc(F)cc1)N(Cc1ccccc1)C1CCCCC1", "test": "cell-free assay", "inhibition [%]": 7}
{"Structure (SMILES)": "CCN(Cc1ccccc1C(F)(F)F)C(=O)C1CCN(S(=O)(=O)c2ccc3[nH]ncc3c2)CC1", "test": "ligand displacement, radioligand", "inhibition [%]": 5}
{"Structure (SMILES)": "CCN(CC)c1ccc(C2Nc3ccc(C(=O)c4ccccc4)cc3NC3=C2C(=O)CC(C)(C)C3)cc1 (centres unmarked)", "test": "ligand displacement, radioligand", "inhibition [%]": 8}
{"Structure (SMILES)": "CC(=O)C1=C(C)N(c2cccc(C(F)(F)F)c2)C(=O)N[C@H]1c1ccc(C#N)nc1", "test": "ligand displacement", "inhibition [%]": 7.7}
{"Structure (SMILES)": "CCCNc1nc2ccccc2n1Cc1ccc(Cl)cc1", "test": "ligand displacement", "inhibition [%]": 10.2}
{"Structure (SMILES)": "CC(C)(C)OC(=O)N1CCCC1CNC1CCC(c2cc(F)ccc2F)(S(=O)(=O)c2ccc(Cl)cc2)CC1 (centres unmarked)", "test": "cell-free assay", "inhibition [%]": 22.5}
{"Structure (SMILES)": "O=C(Nc1ccc(S(=O)(=O)N2CCC(Cl)CC2)cc1)c1ccc([N+](=O)[O-])o1", "test": "ligand displacement, radioligand", "inhibition [%]": 8}
